Reference: ChEMBL document CHEMBL4052582, “A Versatile Method to Determine the Cellular Bioavailability of Small-Molecule Inhibitors” (J Med Chem, 2017)

Experiments:
MDA-MB-231 = assay: Antiproliferative activity against human MDA-MB-231 cells after 72 hrs by MTS assay; assay type: functional, cell-based; conditions: MDA-MB-231, 72 h
[1] = Drug uptake in human MDA-MB-231 cells assessed per million cells at 2 uM in presence of 1% FBS after 24 hrs incubation by HPLC-MS analysis; assay type: ADME, cell-based; conditions: mda-mb-231, 24 h
Method in brief: (§1)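 MDA-MB-231 cells grown in T-25 flasks in DMEM/10% FBS to ~70% confluency, then given fresh DMEM with the stated FBS plus inhibitor (0.02% DMSO final), 37 °C, 24 h. Cells washed with cold PBS ×3, extracted overnight at 4 °C with cold MeCN/MeOH 1:1, centrifuged, quantified by HPLC against calibration curves, corrected for dilution, cell number and solvent extraction efficiency; nmol per million cells; triplicate, mean ± SD.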

[2] = Drug uptake in human MDA-MB-231 cells assessed per million cells at 2 uM in presence of 5% FBS after 24 hrs incubation by HPLC-MS analysis; assay type: ADME, cell-based; conditions: mda-mb-231, 24 h; method in brief: as §1
[3] = Drug accumulation in human MDA-MB-231 cells at 2 uM in presence of 5% FBS after 24 hrs incubation by HPLC-MS analysis; assay type: ADME, cell-based; conditions: mda-mb-231, 24 h; method in brief: as §1
[4] = Drug uptake in human MDA-MB-231 cells assessed per million cells preincubated for 6 hrs followed by solvent addition measured after overnight incubation at 4 degC by HPLC-MS analysis; assay type: ADME, cell-based; conditions: mda-mb-231, 6 h
[5] = Drug uptake in human MDA-MB-231 cells assessed per million cells preincubated for 6 hrs followed by trypsin-EDTA digestion for 2 mins measured after overnight incubation at 4 degC by HPLC-MS analysis; assay type: ADME, cell-based; conditions: mda-mb-231, 2 min
Method in brief: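 After 6 h inhibitor exposure at 37 °C, MDA-MB-231 cells washed three times with ice-cold PBS, detached with 0.25% trypsin/1 mM EDTA in PBS for 2 min at 37 °C, resuspended in cold DMEM, washed once in ice-cold PBS, extracted with cold MeCN/MeOH 1:1, HPLC quantified; triplicate, mean ± SD divided by extraction efficiency.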

[6] = Drug uptake in human MDA-MB-231 cells assessed as cell bound drug level per million cells at 2 uM in presence of 5% FBS after 6 hrs at 4 degC by HPLC-MS analysis; assay type: ADME, cell-based; conditions: mda-mb-231, 6 h
Method in brief: (§2)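 Confluent (~70%) MDA-MB-231 cells given inhibitor in 5 mL cold DMEM with 0.02% DMSO (10% FBS for BRD-targeting inhibitors, 5% FBS for β-catenin/BCL9 inhibitors), held at 4 °C for 6 h; then washed, extracted overnight at 4 °C in MeCN/MeOH 1:1, HPLC quantified; triplicate, mean ± SD divided by solvent extraction efficiency.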

[7] = Apparent permeability at 200 uM after 5 hrs by PAMPA; assay type: physicochemical
Method in brief: (§3)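 Artificial membrane of 1% egg lecithin in n-dodecane on a filter plate; compound at 200 μM on donor side, 5 h at room temperature; compound quantified by HPLC/DAD; percent transport and apparent permeability calculated from previously published equations.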

[8] = Permeability assessed as drug transport at 200 uM after 5 hrs by PAMPA; assay type: physicochemical; method in brief: as §3
[9] = Solubility of the compound in DMEM medium up to 200 uM; assay type: physicochemical
[10] = Stability of the compound in DMEM medium assessed as parent compound remaining at 100 uM after 72 hrs in absence of 10% FBS by HPLC method
Method in brief: (§4)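 Compound added at 100 μM final (0.02% v/v DMSO) to 5 mL DMEM with or without 10% FBS in T-25 flasks, no cells; incubated 37 °C in CO2 incubator for 3–72 h. Aliquots drawn at each time point and analysed by HPLC; parent remaining taken from chromatogram AUC relative to starting time point. Triplicate.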

[11] = Stability of the compound in DMEM medium assessed as parent compound remaining at 100 uM after 72 hrs in presence of 10% FBS by HPLC method
Method in brief: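 Compound at 100 μM final (0.02% DMSO) in 5 mL DMEM with or without 10% FBS, cell-free in T-25 flasks, 37 °C in CO2 incubator for 3–72 h. Aliquots analysed by HPLC. Percent remaining derived from chromatogram AUC relative to starting time point. Triplicate.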

[12] = Retention time of the compound by HPLC/DAD analysis
Method in brief: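 Agilent HPLC with DAD, detection at 254/355 nm or 235/355 nm. Kromasil C18 column (4.6 × 250 mm), 20 μL injection. Gradient from H2O (0.1% TFA) to 50:50 MeCN over 0–18 min, then to 100% MeCN by 20 min, held to 25 min, at 1.5 mL/min.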

[13] = Drug uptake in human MDA-MB-231 cells assessed as intracellular concentration at 0.0103 umol in presence of 5% FBS after 24 hrs by HPLC-MS analysis; assay type: ADME, cell-based; conditions: mda-mb-231, 24 h; method in brief: as §1
[14] = Drug uptake in human MDA-MB-231 cells assessed as extracted concentration at 2 uM after 24 hrs by HPLC-MS analysis; assay type: ADME, cell-based; conditions: mda-mb-231, 24 h
Method in brief: (§5)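 MDA-MB-231 cells at ~70% confluency in T-25 flasks exposed to a range of inhibitor input concentrations in DMEM with FBS, 0.02% DMSO, 37 °C, 24 h; cold PBS washes, overnight MeCN/MeOH 1:1 extraction at 4 °C, HPLC quantification against calibration curves with extraction-efficiency correction.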

[15] = Drug uptake in human MDA-MB-231 cells assessed as extracted concentration at 20 uM after 24 hrs by HPLC-MS analysis; assay type: ADME, cell-based; conditions: mda-mb-231, 24 h; method in brief: as §5
[16] = Drug uptake in human MDA-MB-231 cells assessed as extracted concentration at 0.2 uM after 24 hrs by HPLC-MS analysis; assay type: ADME, cell-based; conditions: mda-mb-231, 24 h; method in brief: as §5
[17] = Drug uptake in human MDA-MB-231 cells assessed as non specific binding with culture plate at 2 uM in presence of 5% FBS after 6 hrs at 4 degC by HPLC-MS analysis; assay type: ADME, cell-based; conditions: mda-mb-231, 6 h
[18] = Drug uptake in human MDA-MB-231 cells after 6 hrs in presence of 5% FBS by HPLC-MS analysis; assay type: ADME, cell-based; conditions: mda-mb-231, 6 h
Method in brief: (§6)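 MDA-MB-231 cells at ~70% confluency in T-25 flasks, incubated 6 h at 37 °C with inhibitor in DMEM containing the stated FBS (0.02% DMSO). Parallel 6 h incubation at 4 °C in cold DMEM used to measure nonspecific cell-bound amount. Accurate intracellular moles = 37 °C value minus 4 °C value. Extraction with MeCN/MeOH 1:1, HPLC quantification, corrected for extraction efficiency. Triplicate.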

[19] = Stability in human MDA-MB-231 cells at 2 uM after 72 hrs by HPLC-MS analysis; assay type: ADME, cell-based; conditions: mda-mb-231, 72 h
Method in brief: (§7)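 Time course: inhibitor added to ~70%-confluent MDA-MB-231 cells in T-25 flasks, in 5 mL DMEM plus FBS (0.02% DMSO), incubated at 37 °C for 3–72 h. At each time point cells washed with cold PBS and extracted with cold MeCN/MeOH 1:1 overnight at 4 °C. Intracellular moles per million cells determined by HPLC calibration.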

[20] = Drug uptake in human MDA-MB-231 cells assessed per million cells at 10 uM in presence of 1% FBS after 24 hrs incubation by HPLC-MS analysis; assay type: ADME, cell-based; conditions: mda-mb-231, 24 h; method in brief: as §1
[21] = Drug uptake in human MDA-MB-231 cells assessed per million cells at 10 uM in presence of 5% FBS after 24 hrs incubation by HPLC-MS analysis; assay type: ADME, cell-based; conditions: mda-mb-231, 24 h; method in brief: as §1
[22] = Drug uptake in human MDA-MB-231 cells assessed per million cells at 10 uM in presence of 10% FBS after 24 hrs incubation by HPLC-MS analysis; assay type: ADME, cell-based; conditions: mda-mb-231, 24 h; method in brief: as §1
[23] = Drug accumulation in human MDA-MB-231 cells at 10 uM in presence of 10% FBS after 24 hrs incubation by HPLC-MS analysis; assay type: ADME, cell-based; conditions: mda-mb-231, 24 h; method in brief: as §1
[24] = Drug uptake in human MDA-MB-231 cells assessed as extracellular concentration at 0.065 umol in presence of 10% FBS after 24 hrs by HPLC-MS analysis; assay type: ADME, cell-based; conditions: mda-mb-231, 24 h
Method in brief: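 MDA-MB-231 cells incubated 24 h at 37 °C with inhibitor in 5 mL DMEM with the stated FBS. Media plus cold PBS washes pooled, dried; cells extracted with MeCN/MeOH 1:1; HPLC peak areas of both fractions compared by mass balance with the input moles added to medium.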

[25] = Drug uptake in human MDA-MB-231 cells assessed as intracellular concentration at 0.065 umol in presence of 10% FBS after 24 hrs by HPLC-MS analysis; assay type: ADME, cell-based; conditions: mda-mb-231, 24 h; method in brief: as §1
[26] = Drug uptake in human MDA-MB-231 cells assessed as extracted concentration at 1 uM after 24 hrs by HPLC-MS analysis; assay type: ADME, cell-based; conditions: mda-mb-231, 24 h; method in brief: as §5
[27] = Drug uptake in human MDA-MB-231 cells assessed as extracted concentration at 10 uM after 24 hrs by HPLC-MS analysis; assay type: ADME, cell-based; conditions: mda-mb-231, 24 h; method in brief: as §5
[28] = Drug uptake in human MDA-MB-231 cells assessed as extracted concentration at 100 uM after 24 hrs by HPLC-MS analysis; assay type: ADME, cell-based; conditions: mda-mb-231, 24 h; method in brief: as §5
[29] = Drug uptake in human MDA-MB-231 cells assessed per million cells at 10 uM in presence of 5% FBS after 6 hrs at 4 degC by HPLC-MS analysis; assay type: ADME, cell-based; conditions: mda-mb-231, 6 h; method in brief: as §2
[30] = Drug uptake in human MDA-MB-231 cells after 6 hrs in presence of 10% FBS by HPLC-MS analysis; assay type: ADME, cell-based; conditions: mda-mb-231, 6 h; method in brief: as §6
[31] = Stability in human MDA-MB-231 cells at 10 uM after 72 hrs by HPLC-MS analysis; assay type: ADME, cell-based; conditions: mda-mb-231, 72 h; method in brief: as §7
[32] = Stability of the compound in DMEM medium assessed as parent compound remaining at 100 uM after 24 hrs in presence of 10% FBS by HPLC method; method in brief: as §4

Cl.Cl.O=C(Nc1ccc(O[C@H]2CCNC2)c(-c2ccc(F)cc2)c1)c1ccc(O[C@H]2CCNC2)c(-c2ccc(F)c(F)c2)c1
IC50 (MDA-MB-231): 2300 nM
Drug uptake [1]: 6.1 nmol
Drug uptake [2]: 6.5 nmol
Drug uptake [3]: 98%
Drug uptake [4]: 6.7 nmol
Drug uptake [5]: 5.5 nmol
Drug uptake [6]: 1 nmol
Papp at 5 h, 200 µM [7]: 0.13 ×10⁻⁶ cm/s
Drug transport [8]: 0.2%
solubility [9]: Soluble
Stability [10]: 47%
Stability [11]: 70%
Retention time [12]: 15.8 min
Drug uptake [13]: 0.0101 µmol
Drug uptake [14]: 0.076 µM
Drug uptake [15]: 0.128 µM
Drug uptake [16]: 0.022 µM
Drug uptake [17]: 4%
Drug uptake [18]: Dose-dependent effect
Stability [19]: Stable

CC(=O)c1cc(-c2cc(C(=O)NC3CC3)ccc2C)c2ncccn12
Drug uptake [20]: 0.069 nmol
Drug uptake [21]: 0.074 nmol
Drug uptake [22]: 0.12 nmol
Drug uptake [23]: 2%
Drug uptake [4]: 0.11 nmol
Drug uptake [5]: 0.038 nmol
Drug uptake [6]: 0.085 nmol
Papp at 5 h, 200 µM [7]: 14.3 ×10⁻⁶ cm/s
Drug transport [8]: 32.3%
solubility [9]: Soluble
Stability [10]: 94%
Stability [11]: Unstable
Retention time [12]: 16.4 min
Drug uptake [24]: 0.059 µmol
Drug uptake [25]: 0.0012 µmol
Drug uptake [26]: 0.035 µM
Drug uptake [27]: 0.1 µM
Drug uptake [28]: 0.665 µM
Drug uptake [29]: 0.025 nmol
Drug uptake [30]: Dose-dependent effect
Stability [31]: Stable
Stability [32]: 94%
